Assay results published in article PMC2729689 (Hypertension, 2009).
“Also recorded” adds a separate entry of the source. Where no end group is shown, it is not given here.

How the values were obtained:
[1] = tested on: GC-C knockout mouse kidneys; conditions: cited from earlier work
[2] = tested on: GC-C knockout mouse intestine; conditions: cited from earlier work
[3] = rat, mouse, and opossum forms; 37° C and neutral pH; cited from earlier work
kidney = conditions: cited from earlier work
[4] = tested on: anesthetized rats (male Sprague Dawley); test: Urinary sodium excretion; type: in vivo, rat
[5] = molecular target: GC-C (GC-C-expressing T84 cell line) (Homo sapiens, UniProt P25092); test: T84 cell-based cyclic GMP bioassay
Chain of GC-C (GC-C-expressing T84 cell line) (P25092 24-1073): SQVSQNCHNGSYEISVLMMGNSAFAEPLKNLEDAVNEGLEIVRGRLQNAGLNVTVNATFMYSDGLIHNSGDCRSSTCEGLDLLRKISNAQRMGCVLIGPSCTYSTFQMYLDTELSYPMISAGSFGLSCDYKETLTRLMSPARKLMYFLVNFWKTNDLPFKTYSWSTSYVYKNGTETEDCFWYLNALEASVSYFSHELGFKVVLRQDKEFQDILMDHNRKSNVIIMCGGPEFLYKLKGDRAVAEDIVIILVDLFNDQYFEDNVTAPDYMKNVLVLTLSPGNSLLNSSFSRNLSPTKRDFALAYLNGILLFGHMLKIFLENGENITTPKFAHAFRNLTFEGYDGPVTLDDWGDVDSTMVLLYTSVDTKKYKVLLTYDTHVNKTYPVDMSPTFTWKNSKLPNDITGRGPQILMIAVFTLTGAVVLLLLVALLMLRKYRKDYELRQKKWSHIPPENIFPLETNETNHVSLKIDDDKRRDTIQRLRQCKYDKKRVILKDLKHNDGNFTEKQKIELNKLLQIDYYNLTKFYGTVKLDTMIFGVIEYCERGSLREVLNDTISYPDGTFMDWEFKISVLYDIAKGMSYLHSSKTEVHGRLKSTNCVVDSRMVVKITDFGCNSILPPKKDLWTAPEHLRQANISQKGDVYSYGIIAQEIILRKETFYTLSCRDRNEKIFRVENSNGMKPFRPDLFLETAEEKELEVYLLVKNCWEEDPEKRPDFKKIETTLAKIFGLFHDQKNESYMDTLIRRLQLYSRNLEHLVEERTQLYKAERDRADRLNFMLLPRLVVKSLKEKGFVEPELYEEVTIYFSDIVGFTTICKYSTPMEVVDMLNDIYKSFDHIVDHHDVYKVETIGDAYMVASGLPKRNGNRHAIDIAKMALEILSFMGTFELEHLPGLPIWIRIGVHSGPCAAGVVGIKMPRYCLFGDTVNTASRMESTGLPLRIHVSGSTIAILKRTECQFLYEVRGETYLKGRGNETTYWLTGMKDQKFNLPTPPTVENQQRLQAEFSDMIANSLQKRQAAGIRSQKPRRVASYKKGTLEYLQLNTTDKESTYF
In short: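 Test peptide diluted into bioassay medium (1 mM IBMX, 137 mM NaCl, 5.4 mM KCl, 1.3 mM CaCl2, 1.0 mM MgSO4, 4.2 mM NaHCO3, phosphates, phenol red, 10 mM HEPES), pH readjusted to 7.0 if required, then applied to T84 cells for 30 min. Cells lysed; cyclic GMP measured by radioimmunoassay. Concentration-response data fitted with the log(agonist) vs response equation.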

[6] = tested on: chymotrypsin-like activity in the kidney; conditions: cited from earlier work

**Q.** For “rat Ugn: rat form of uroguanylin; A and B forms interconvert rapidly (TDECELCINVACTGC; not fully specified (bridges); ends and bridges not checked; UniProt P70668 92-106, looked up)”, which “natriuretic response from the kidneys” value [1] is on record?
**A.** Its value is “apparently full natriuretic responses”.

**Q.** And the “secretory response from the intestine” value [2]?
**A.** Its value is “only small, residual secretory responses”.

**Q.** Which results are given for “uroguanylin (NDDCELCVNVACTGCL; ends and bridges not checked; cysteine pairing not given here; UniProt Q16661 97-112, looked up) [Ugn]”?
**A.** rate of interconversion of the two conformations [3]: 1–2 cycles per sec; natriuretic, kaliuretic, diuretic effect (kidney; every preparation that has been examined): natriuretic, kaliuretic, and diuretic in every preparation that has been examined; natriuretic potency, Ugn versus Gn (kidney; words): a more potent natriuretic factor than Gn

**Q.** Which “natriuretic effect compared with huUgnA” value ([4]; iv infusion, cumulative 3 hour, Figure 6b, words) does the source give for “CCELCCNPACTGCY (also: bicyclic or more (positions not given here)) [ST-core]” here?
**A.** The value was “the maximal natriuresis elicited by ST-core was slightly less and the response was shifted to the right; also recorded: right-shifted, but otherwise quite similar to those evoked by huUgnA”.

**Q.** And the “pharmacological profile of the renal responses (rank order)” value ([4]; rat, in vivo)?
**A.** Its value is “huUgnB ≥ huUgnA ≈ ST core, with physiological antagonism by huUgnA at high concentration”.

**Q.** What about the “EC50 for cyclic GMP stimulation relative to huUgnA (fold lower)” value ([5]; T84 cells, no reference or data printed) of the same substance?
**A.** Its value is “about 10 fold”.

**Q.** What about the “pharmacological profile of GC-C-mediated responses (rank order)” value ([5]; described as well-established) of the same substance?
**A.** The value was “ST core > huUgnA >> huUgnB, with all three peptides acting as pure agonists”.

**Q.** For “guanylin (PGTCEICAYAACTGC; ends and bridges not checked; cysteine pairing not given here; UniProt Q02747 101-115, looked up) [Gn]”, which “rate of interconversion of the two conformations” value [3] is on record?
**A.** Its value is 1–2 cycles per sec.

**Q.** What about the “susceptibility to proteolytic digestion” value ([6]; chymotrypsin-like activity in the kidney) of the same substance?
**A.** Its value is “susceptible to proteolytic digestion”.

**Q.** And the detectability in urine [6]?
**A.** Its detectability in urine is “undetectable in urine”.

**Q.** And the “kaliuretic activity, Gn versus Ugn” value (kidney; words)?
**A.** The value was “more kaliuretic than Ugn”.
